Experimental data published in ChEMBL document CHEMBL1147827, “A pyrimidine-pyrazolone nucleoside chimera with potent in vitro anti-orthopoxvirus activity” (Bioorg Med Chem Lett, 2006).

What was measured:
Vaccinia virus = test: Antiviral activity against Vaccinia virus Copenhagen in HFF cells assessed as reduction in plaque formation; format: functional, organism-based; details: Orthopoxvirus vaccinia
HFF = test: Cytotoxicity against human HFF cells by neutral red uptake; format: functional
Summary of the method: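 Uninfected HFF cells in 96-well plates were exposed to various drug concentrations for 7 days, then stained with neutral red.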

Cowpox virus [1] = test: Antiviral activity against Cowpox virus Brighton in HFF cells assessed as reduction in cytopathogenicity; format: functional, organism-based
Cowpox virus [2] = test: Antiviral activity against Cowpox virus Brighton in HFF cells assessed as reduction in plaque formation; format: functional, organism-based

Compound	EC50 (Vaccinia virus) [µM]	CC50 (HFF) [µM]	EC50 (Cowpox virus [1]) [µM]	EC50 (Cowpox virus [2]) [µM]
CC(=O)OC[C@H]1O[C@@H](n2cc(/C=C3\C(=O)N(c4ccccc4)N=C3C)c(=O)[nH]c2=O)C[C@@H]1OC(C)=O	56	> 252	33.7	48
Nc1ccn(C[C@@H](CO)OCP(=O)(O)O)c(=O)n1 [CIDOFOVIR]	20	> 317	7.1	–
